Source: ChEMBL document CHEMBL1143188, “5-Aryl-imidazolin-2-ones as a scaffold for potent antioxidant and memory-improving activity” (Bioorg Med Chem Lett, 2008)
Calls of active or inactive are those of the source. The rule behind the calls is not given here.

Experiments:
Brain = assay: Inhibition of lipid peroxidation in Wistar rat brain homogenates by TBARS assay; assay type: functional, tissue-based
Outline: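 Male Wistar rat brain homogenate autooxidized at 37 °C for 30 min with or without compound. Lipid peroxidation read by a modified thiobarbituric acid (TBARS) test; IC50 derived.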

[1] = DPPH radical scavenging activity at 100 uM relative to control; assay type: ADME
Outline: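 DPPH 100 μM in ethanol; compound added in ethanol to a final 100 μM; optical density read; scavenging expressed as a percentage of the optical density of a control with excess vitamin C.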

Rattus norvegicus [2] = assay: Memory improving activity in rat passive avoidance model assessed as effect on cycloheximide-induced amnesia at 0.1 mg/kg, po; assay type: functional, organism-based; parameters: dose 0.1 mg/kg
Outline: (§1)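 Passive avoidance: one day after training, compound (0.1–30 mg/kg) or vehicle given orally 30 min before a retention trial. Read-out was latency to move from the light to the dark room; minimum effective dose (MED) reported.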

Rattus norvegicus [3] = assay: Memory improving activity in po dosed rat passive avoidance model assessed as effect on cycloheximide-induced amnesia; assay type: functional; details: read-out: MED; outline: as §1
Rattus norvegicus [4] = assay: Toxicity in po dosed rat; assay type: organism-based; details: in vivo

SMILES	IC50 (Brain) [µM]	also measured
CCCCCCCOc1ccc(-c2c(C)[nH]c(=O)n2C)cc1	5.7	Activity (Rattus norvegicus [2]): inactive
Cc1[nH]c(=O)n(C2CCCCC2)c1-c1ccc(C2CCCCC2)cc1	28.9	–
CCCCCCCCc1ccc(-c2c(C)[nH]c(=O)n2C)cc1	19.4	–
Cc1[nH]c(=O)n(C)c1-c1ccc(OCCC(C)C)cc1	6.6	Activity (Rattus norvegicus [2]): inactive
CCCCCCCCOc1ccc(-c2c(C)[nH]c(=O)n2C)cc1	4	minimal effective dose (Rattus norvegicus [3]): 30 mg/kg
CCCCCCCCCCCCCCc1ccc(-c2c(C)[nH]c(=O)n2C2CCCCC2)cc1	> 100	–
Cc1[nH]c(=O)n(C)c1-c1ccc(C(C)(C)C)cc1	8.4	–
Cc1[nH]c(=O)n(C)c1-c1ccccc1	> 100	–
Cc1[nH]c(=O)n(C)c1-c1ccc(OC(C)C)cc1	20.4	–
CCCCc1ccc(-c2c(C)[nH]c(=O)n2-c2ccccc2)cc1	16.6	–
CCCCc1ccc(-c2c(C)[nH]c(=O)n2C(C)C)cc1	10.7	Activity [1]: 78%
CCCCCCCCCCCCCCCCCCOc1ccc(-c2c(C)[nH]c(=O)n2C2CCCCC2)cc1	> 100	–
COc1ccc(-c2c(C)[nH]c(=O)n2C)cc1	147	–
CCCCCCOc1ccc(-c2c(C)[nH]c(=O)n2C)cc1	7.3	Activity (Rattus norvegicus [2]): inactive
CCCCc1ccc(-c2c(C)[nH]c(=O)n2Cc2ccccc2)cc1	12.4	Activity [1]: 59%
CCCCCCCCCCc1ccc(-c2c(C)[nH]c(=O)n2C2CCCCC2)cc1	27	–
CCCCCCCCCCCCCCCCCCOc1ccc(-c2c(C)[nH]c(=O)n2C)cc1	> 100	–
CCCCCCCCCCCCCCCCCCc1ccc(-c2c(C)[nH]c(=O)n2C2CCCCC2)cc1	> 100	–
CCCCCCCCCCOc1ccc(-c2c(C)[nH]c(=O)n2C)cc1	6.9	minimal effective dose (Rattus norvegicus [3]): 0.1 mg/kg
CCCCCCCc1ccc(-c2c(C)[nH]c(=O)n2C)cc1	8.4	minimal effective dose (Rattus norvegicus [3]): 30 mg/kg
CCCCCCCCCCCCOc1ccc(-c2c(C)[nH]c(=O)n2C)cc1	9.7	minimal effective dose (Rattus norvegicus [3]): 0.1 mg/kg

SMILES	IC50 (Brain) [µM]	also measured
Cc1ccc(-c2c(C)[nH]c(=O)n2C)cc1	85.3	–
CCCCCCCCCCc1ccc(-c2c(C)[nH]c(=O)n2C)cc1	7.9	minimal effective dose (Rattus norvegicus [3]): 0.3 mg/kg
Cc1[nH]c(=O)n(C)c1-c1ccc(-c2ccccc2)cc1	6.3	Activity (Rattus norvegicus [4]): > 1000 mg/kg; minimal effective dose (Rattus norvegicus [3]): 0.3 mg/kg
CCCCCOc1ccc(-c2c(C)[nH]c(=O)n2C)cc1	4.5	Activity (Rattus norvegicus [2]): inactive
CCCCn1c(-c2ccccc2)c(C)[nH]c1=O	> 100	–
CCCCCCCCCCCCc1ccc(-c2c(C)[nH]c(=O)n2C2CCCCC2)cc1	> 100	–
CCCCc1ccc(-c2c(C)[nH]c(=O)n2C)cc1	10.7	Activity (Rattus norvegicus [4]): > 1000 mg/kg; Activity [1]: 98%; minimal effective dose (Rattus norvegicus [3]): 0.1 mg/kg
CCCCOc1ccc(-c2c(C)[nH]c(=O)n2C)cc1	5.1	minimal effective dose (Rattus norvegicus [3]): 0.3 mg/kg
Cc1[nH]c(=O)n(C)c1-c1ccc(C2CCCCC2)cc1	10	Activity (Rattus norvegicus [4]): > 1000 mg/kg; minimal effective dose (Rattus norvegicus [3]): 0.1 mg/kg
CCCc1ccc(-c2c(C)[nH]c(=O)n2C)cc1	21.5	–
Cc1[nH]c(=O)n(C)c1-c1ccc(CC(C)C)cc1	7.8	minimal effective dose (Rattus norvegicus [3]): 30 mg/kg
CCCCCc1ccc(-c2c(C)[nH]c(=O)n2C)cc1	5.9	–
CCCCCCCCCCCCCCCCCCc1ccc(-c2c(C)[nH]c(=O)n2C)cc1	> 100	–
Cc1[nH]c(=O)n(C)c1-c1ccc(Oc2ccccc2)cc1	8.1	Activity (Rattus norvegicus [2]): inactive
CCCCc1ccc(-c2c(CC)[nH]c(=O)n2C)cc1	13.9	–
CCCCCCCCCCCCc1ccc(-c2c(C)[nH]c(=O)n2C)cc1	13	–
CCCCc1ccc(-c2c(C)[nH]c(=O)n2CCCC)cc1	12	–
CCCCCCc1ccc(-c2c(C)[nH]c(=O)n2C)cc1	9	minimal effective dose (Rattus norvegicus [3]): 0.3 mg/kg
CCCCCCCCc1ccc(-c2c(C)[nH]c(=O)n2C2CCCCC2)cc1	10.3	–
CCCCCCCCCCCCCCc1ccc(-c2c(C)[nH]c(=O)n2C)cc1	43.8	–

The next lines start with results.

IC50 (Brain) [µM]	SMILES	also measured
13.9	CCCCOc1ccc(-c2c(C)[nH]c(=O)n2C2CCCCC2)cc1	Activity [1]: 88%
8.5	CCCCCCOc1ccc(-c2c(C)[nH]c(=O)n2C2CCCCC2)cc1	Activity (Rattus norvegicus [2]): inactive
52.4	CCCCCCCCCCCCOc1ccc(-c2c(C)[nH]c(=O)n2C2CCCCC2)cc1	–
11.6	CCCCCCCOc1ccc(-c2c(C)[nH]c(=O)n2C2CCCCC2)cc1	–
13	Cc1[nH]c(=O)n(C2CCCCC2)c1-c1ccc(OC(C)C)cc1	–
9.1	CCCCCOc1ccc(-c2c(C)[nH]c(=O)n2C2CCCCC2)cc1	Activity (Rattus norvegicus [2]): inactive
10.9	Cc1[nH]c(=O)n(C2CCCCC2)c1-c1ccc(CC(C)C)cc1	–
10.6	CCCCCc1ccc(-c2c(C)[nH]c(=O)n2C2CCCCC2)cc1	–
10.4	Cc1[nH]c(=O)n(C2CCCCC2)c1-c1cccc(OC(C)C)c1	–
13.7	CCCCCCc1ccc(-c2c(C)[nH]c(=O)n2C2CCCCC2)cc1	–
27.1	CCCCc1ccc(-c2c(C)[nH]c(=O)n2C2CCCCC2)cc1	–
7.2	Cc1[nH]c(=O)n(C2CCCCC2)c1-c1ccc(OCCC(C)C)cc1	Activity (Rattus norvegicus [2]): inactive
47.6	Cc1[nH]c(=O)n(C2CCCCC2)c1-c1ccccc1	–
20.4	COc1ccc(-c2c(C)[nH]c(=O)n2C2CCCCC2)cc1	–
21.5	Cc1[nH]c(=O)n(C2CCCCC2)c1-c1ccccc1OC(C)C	–
10.9	Cc1[nH]c(=O)n(C2CCCCC2)c1-c1ccc(-c2ccccc2)cc1	minimal effective dose (Rattus norvegicus [3]): 0.1 mg/kg
8.5	CCCCCCCCOc1ccc(-c2c(C)[nH]c(=O)n2C2CCCCC2)cc1	minimal effective dose (Rattus norvegicus [3]): 30 mg/kg
8.7	CCCCCCCc1ccc(-c2c(C)[nH]c(=O)n2C2CCCCC2)cc1	–
7.9	Cc1[nH]c(=O)n(C2CCCCC2)c1-c1ccc(Oc2ccccc2)cc1	minimal effective dose (Rattus norvegicus [3]): 0.1 mg/kg
13.9	CCCc1ccc(-c2c(C)[nH]c(=O)n2C2CCCCC2)cc1	–
10.5	CCCCCCCCCCOc1ccc(-c2c(C)[nH]c(=O)n2C2CCCCC2)cc1	minimal effective dose (Rattus norvegicus [3]): 0.1 mg/kg
8.3	Cc1[nH]c(=O)n(C2CCCCC2)c1-c1ccc(OCc2ccccc2)cc1	minimal effective dose (Rattus norvegicus [3]): 0.1 mg/kg
6.7	Cc1[nH]c(=O)n(C)c1-c1ccc(OCc2ccccc2)cc1	Activity (Rattus norvegicus [2]): inactive
